pIC50: −log10 of the molar value. Converted amounts (≈) assume the structure as drawn. One block for each compound: values may come before it.
How the values were obtained:
[1] = target: T1, Plasma kallikrein (Homo sapiens, UniProt P03952); assay: Inhibition of human plasma kallikrein using H-D-Pro-Phe-Arg-AFC as flurogenic substrate preincubated for 5 mins followed by substrate addition by fluorometer analysis; type: cell-free
[2] = target: T1, Plasma kallikrein; assay: Inhibition of human plasma kallikrein using H-D-Pro-Phe-Arg-AFC as flurogenic substrate at 1000 nM preincubated for 5 mins followed by substrate addition by fluorometer analysis relative to control; type: cell-free
How it was run: (§1)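 Crude library compounds (unpurified, dissolved in DMSO) were screened twice, once at each of the single concentrations. Human plasma kallikrein was preincubated with compound for 5 min, then H-D-Pro-Phe-Arg-AFC was added. Activity was followed as the kinetic rate of fluorogenic substrate cleavage, and percent inhibition was calculated relative to control.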

[3] = target: T1, Plasma kallikrein; assay: Inhibition of human plasma kallikrein using H-D-Pro-Phe-Arg-AFC as flurogenic substrate at 100 nM preincubated for 5 mins followed by substrate addition by fluorometer analysis relative to control; type: cell-free; how it was run: as §1
[4] = Metabolic stability in human liver microsomes assessed as intrinsic clearance per mg of protein measured upto 60 mins in presence of NADPH regenerating system by LC-MS/MS analysis; type: ADME, Microsome; details: microsomes, 1 h
[5] = Kinetic solubility of the compound in 0.1N HCl
[6] = Kinetic solubility of the compound in aqueous assay buffer at pH 7.7

T1 sequence (P03952 20-390 limits assumed): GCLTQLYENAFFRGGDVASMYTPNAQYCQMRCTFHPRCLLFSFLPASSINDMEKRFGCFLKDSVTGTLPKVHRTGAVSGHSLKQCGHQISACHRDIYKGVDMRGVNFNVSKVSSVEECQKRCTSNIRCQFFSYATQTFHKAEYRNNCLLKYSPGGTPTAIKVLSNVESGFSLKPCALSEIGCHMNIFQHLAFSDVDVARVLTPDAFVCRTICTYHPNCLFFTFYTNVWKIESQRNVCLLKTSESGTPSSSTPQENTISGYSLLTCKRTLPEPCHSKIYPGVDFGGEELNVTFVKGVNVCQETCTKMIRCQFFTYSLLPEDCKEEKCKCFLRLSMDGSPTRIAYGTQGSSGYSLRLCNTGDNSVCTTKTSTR
T1 sequence (P03952 391-638 limits assumed): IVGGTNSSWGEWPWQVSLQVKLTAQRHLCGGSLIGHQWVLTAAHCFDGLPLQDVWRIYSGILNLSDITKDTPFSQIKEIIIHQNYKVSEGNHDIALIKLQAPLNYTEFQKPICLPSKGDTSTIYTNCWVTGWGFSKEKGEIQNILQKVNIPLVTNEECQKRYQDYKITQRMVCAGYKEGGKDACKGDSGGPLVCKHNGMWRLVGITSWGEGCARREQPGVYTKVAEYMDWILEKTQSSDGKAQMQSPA

Compound: Cc1cc(C(=O)NCc2ccc(CN)cc2)c(C)n1Cc1csc(-c2ccccc2)n1
pIC50 [1]: 7.14

inhibition [2]: 62% | inhibition [3]: 12%
Compound: Cc1ccccc1CNC(=O)c1cnn(Cc2ccc(Cn3ccccc3=O)cc2)c1

Compound: Cc1cc(C(=O)NCc2ccc(CN)cc2)c(C)n1CCCCc1ccccc1
pIC50 [1]: 6.04

Compound: Cc1cc(C(=O)NCc2ccc(CN)cc2)c(C)n1Cc1ccc(-c2ccccc2)cc1
pIC50 [1]: 5.25

Compound: COCc1nn(Cc2ccc(Cn3ccccc3=O)cc2)cc1C(=O)NCc1nccc(C)c1Cl
pIC50 [1]: 6.52

Compound: COCc1nn(Cc2ccc(Cn3ccccc3=O)cc2)cc1C(=O)NCc1ncc(C)c(OC)c1C
pIC50 [1]: 7.43

Compound: COCc1nn(Cc2ccc(Cn3ccccc3=O)cc2)cc1C(=O)NCc1nc(C)ccc1F
pIC50 [1]: 6.05

Compound: COc1ccnc(CNC(=O)c2cnn(Cc3ccc(Cn4ccccc4=O)cc3)c2)c1F
microsomal intrinsic clearance [4]: 2 µL/min | pIC50 [1]: 8.29

Compound: COCc1nn(Cc2ccc(Cn3ccccc3=O)cc2)cc1C(=O)NCc1ncc(Cl)cc1F
pIC50 [1]: 6.80

solubility kinetic [5]: > 120 µg/mL | microsomal intrinsic clearance [4]: 120 µL/min | solubility kinetic [6]: > 120 µg/mL
Compound: COCc1nn(Cc2ccc(Cn3ccccc3=O)cc2)cc1C(=O)NCc1c(Cl)ccc(OC)c1F

solubility kinetic [5]: > 110 µg/mL | microsomal intrinsic clearance [4]: 170 µL/min | solubility kinetic [6]: 58 µg/mL (≈ 119 µM)
Compound: COc1cccc(CNC(=O)c2cn(Cc3ccc(Cn4ccccc4=O)cc3)nc2C2CC2)c1F

inhibition [2]: 72% | inhibition [3]: 17%
Compound: COc1ccc(CNC(=O)c2cnn(Cc3ccc(Cn4ccccc4=O)cc3)c2)cc1

Compound: Cc1cc(C(=O)NCc2ccc(C(=N)N)cc2)c(C)n1Cc1ccccc1
pIC50 [1]: 8.26

Compound: NCc1ccc(CNC(=O)c2cnn(Cc3csc(-c4ccccc4)n3)c2)cc1
pIC50 [1]: 6.07

inhibition [2]: 59% | inhibition [3]: 13%
Compound: O=C(NCc1ccccc1F)c1cnn(Cc2ccc(Cn3ccccc3=O)cc2)c1

Compound: COCc1nn(Cc2ccc(Cn3ccccc3=O)cc2)cc1C(=O)NCc1nccc(OC(C)C)c1F
pIC50 [1]: 5.62

inhibition [2]: 67% | inhibition [3]: 12%
Compound: O=C(NCc1ccccc1Cl)c1cnn(Cc2ccc(Cn3ccccc3=O)cc2)c1

Compound: Cc1cc(C(=O)NCc2ccc(CN)cc2)c(C)n1CCCCCc1ccccc1
pIC50 [1]: 5.42

Compound: Cc1cc(C(=O)NCc2ccc(CN)cc2)c(C)n1Cc1ccccc1
pIC50 [1]: 5.43

Compound: N=C(N)c1ccc(CNC(=O)c2cnn(Cc3ccccc3)c2)cc1
pIC50 [1]: 7.21

Compound: Cc1cc(C(=O)NCc2ccc(CN)cc2)c(C)n1CCCc1ccccc1
pIC50 [1]: 5.32

Compound: O=C(NCc1c(F)cccc1Cl)c1cnn(Cc2ccc(Cn3ccccc3=O)cc2)c1
inhibition [2]: 92% | pIC50 [1]: 7.51 | inhibition [3]: 61%

Compound: COCc1nn(Cc2ccc(Cn3ccccc3=O)cc2)cc1C(=O)NCc1nc(OC)ccc1F
pIC50 [1]: 6.05

Compound: COCc1nn(Cc2ccc(Cn3ccccc3=O)cc2)cc1C(=O)NCc1nccc(Cl)c1F
pIC50 [1]: 7.03

microsomal intrinsic clearance [4]: 181 µL/min
Compound: Cc1cnn(Cc2ccc(Cn3cc(C(=O)NCc4ccc5c(N)nccc5c4)cn3)cc2)c1

Compound: Cc1cnn(Cc2ccc(Cn3c(C)cc(C(=O)NCc4ccc(CN)cc4)c3C)cc2)c1
pIC50 [1]: 7.19

Compound: Cc1cc(C(=O)NCc2ccc(CN)cc2)c(C)n1Cc1csc(-c2ccccc2)c1
pIC50 [1]: 6.22

Compound: Cc1ccc(CNC(=O)c2cnn(Cc3ccc(Cn4ccccc4=O)cc3)c2)cc1
inhibition [2]: 84% | pIC50 [1]: 7.06 | inhibition [3]: 36%

Compound: Cc1cc(C(=O)NCc2ccc(CN)cc2)c(C)n1Cc1cccs1
pIC50 [1]: 5.57

Compound: COCc1nn(Cc2ccc(Cn3ccccc3=O)cc2)cc1C(=O)NCc1nccc(C)c1F
pIC50 [1]: 6.85

Compound: COCc1nn(Cc2ccc(Cn3ccccc3=O)cc2)cc1C(=O)NCc1ncc(Cl)cc1C#N
pIC50 [1]: 6.60

Compound: COCc1nn(Cc2ccc(Cn3ccccc3=O)cc2)cc1C(=O)NCc1sccc1Cl
pIC50 [1]: 6.68

solubility kinetic [5]: > 120 µg/mL | solubility kinetic [6]: > 120 µg/mL
Compound: COc1cccc(CNC(=O)c2cn(Cc3ccc(Cn4ccccc4=O)cc3)nc2N(C)C)c1F

Compound: COCc1nn(Cc2ccc(Cn3ccccc3=O)cc2)cc1C(=O)NCc1cc[nH]n1
pIC50 [1]: 6.24

solubility kinetic [5]: > 120 µg/mL | solubility kinetic [6]: > 120 µg/mL
Compound: COCc1nn(Cc2ccc(Cn3ccccc3=O)cc2)cc1C(=O)NCc1cccc(O)c1F

inhibition [2]: 57% | inhibition [3]: 11%
Compound: Cc1cccc(CNC(=O)c2cnn(Cc3ccc(Cn4ccccc4=O)cc3)c2)c1

inhibition [2]: 63% | inhibition [3]: 11%
Compound: COc1ccccc1CNC(=O)c1cnn(Cc2ccc(Cn3ccccc3=O)cc2)c1

Compound: COc1cccc(CNC(=O)c2cnn(Cc3ccc(Cn4ccccc4=O)cc3)c2)c1
inhibition [2]: 83% | pIC50 [1]: 7.05 | inhibition [3]: 35%

Compound: O=C(NCc1c(Cl)cccc1Cl)c1cnn(Cc2ccc(Cn3ccccc3=O)cc2)c1
inhibition [2]: 94% | pIC50 [1]: 7.40 | inhibition [3]: 56%

inhibition [2]: 74% | inhibition [3]: 20%
Compound: O=C(NCc1cccc(Cl)c1)c1cnn(Cc2ccc(Cn3ccccc3=O)cc2)c1

Compound: CCOc1ccnc(CNC(=O)c2cn(Cc3ccc(Cn4ccccc4=O)cc3)nc2COC)c1F
microsomal intrinsic clearance [4]: 69 µL/min | pIC50 [1]: 8.10

Compound: COCc1nn(Cc2ccc(Cn3ccccc3=O)cc2)cc1C(=O)NCc1cc(C)[nH]n1
pIC50 [1]: 6.66

solubility kinetic [5]: > 120 µg/mL | solubility kinetic [6]: > 120 µg/mL
Compound: COCc1nn(Cc2ccc(Cn3ccccc3=O)cc2)cc1C(=O)NCc1cc(OC)ccc1F

Compound: Cc1cc(C(=O)NCc2ccc(CN)cc2)c(C)n1Cc1csc(-c2cccnc2)c1
pIC50 [1]: 6.36

Compound: Cc1cc(C(=O)NCc2ccc(CN)cc2)c(C)n1Cc1cc(-c2ccccc2)cs1
pIC50 [1]: 6.24

Compound: COCc1nn(Cc2ccc(Cn3ccccc3=O)cc2)cc1C(=O)NCc1cnccc1C(F)(F)F
pIC50 [1]: 6.34

pIC50 [1]: < 5.00
Compound: Cc1cc(C(=O)NCc2ccc(CN)cc2)c(C)n1CCc1ccccc1

solubility kinetic [5]: 29 µg/mL (≈ 59.4 µM) | solubility kinetic [6]: > 120 µg/mL
Compound: CCc1cccc(CNC(=O)c2cn(Cc3ccc(Cn4ccccc4=O)cc3)nc2COC)c1F

Compound: O=C(NCc1c(F)cccc1C(F)(F)F)c1cnn(Cc2ccc(Cn3ccccc3=O)cc2)c1
inhibition [2]: 97% | pIC50 [1]: 8.11 | inhibition [3]: 83%

Compound: COc1ccnc(CNC(=O)c2cn(Cc3ccc(Cn4ccccc4=O)cc3)nc2C2CC2)c1F
microsomal intrinsic clearance [4]: 49 µL/min | pIC50 [1]: 8.36

inhibition [2]: 60% | inhibition [3]: 13%
Compound: O=C(NCc1ccc(Cl)cc1)c1cnn(Cc2ccc(Cn3ccccc3=O)cc2)c1

Compound: Cc1cc(C(=O)NCc2ccc(CN)cc2)c(C)n1Cc1csc(Cc2ccccc2)n1
pIC50 [1]: 5.57

Compound: COc1ccc(F)c(CNC(=O)c2cnn(Cc3ccc(Cn4ccccc4=O)cc3)c2)c1F
microsomal intrinsic clearance [4]: 36 µL/min | pIC50 [1]: 8.52

Compound: Cc1cc(C(=O)NCc2ccc(CN)cc2)c(C)n1Cc1coc(-c2ccccc2)n1
pIC50 [1]: 6.32

Compound: COCc1nn(Cc2ccc(Cn3ccccc3=O)cc2)cc1C(=O)NCc1ncc(F)cc1F
pIC50 [1]: 5.65

Compound: Cc1cc(C(=O)NCc2ccc(CN)cc2)c(C)n1Cc1cccc(-c2cccnc2)n1
pIC50 [1]: 6.24

Compound: Cc1cccc(C)c1CNC(=O)c1cnn(Cc2ccc(Cn3ccccc3=O)cc2)c1
inhibition [2]: 89% | pIC50 [1]: 7.17 | inhibition [3]: 53%

Compound: Cc1cc(C(=O)NCc2ccc(CN)cc2)c(C)n1Cc1cccc(-c2ccccc2)c1
pIC50 [1]: 6.14

Compound: O=C(NCc1c(F)cccc1F)c1cnn(Cc2ccc(Cn3ccccc3=O)cc2)c1
inhibition [2]: 88% | pIC50 [1]: 7.21 | inhibition [3]: 47%

inhibition [2]: 29% | inhibition [3]: 0%
Compound: O=C(NCc1ccccc1)c1cnn(Cc2ccc(Cn3ccccc3=O)cc2)c1

— ChEMBL document CHEMBL5108074 (J Med Chem, 2022)
